Data reported in ChEMBL document CHEMBL3272186, “Synthesis of new cyclic nucleotides and their differential stimulatory effects on thyroid function in mice” (J Med Chem, 1976).

Key:
[1] = test system: Mus musculus; test: Induction of radioiodine secretion from 14 days iodine-poor diet fed mouse thyroid assessed as blood [125I] level at 60 mg/kg, iv after 2 hrs pretreated with 10 ug L-thyroxine and [125-I] relative to control by McKenzie Bioassay; format: functional, Thyroid gland
[2] = test system: Mus musculus; test: Induction of radioiodine secretion from 14 days iodine-poor diet fed mouse thyroid assessed as blood [125I] level at 6 mg/kg, iv after 2 hrs pretreated with 10 ug L-thyroxine and [125-I] relative to control by McKenzie Bioassay; format: functional, Thyroid gland
Method in brief: (§1)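 Weanling female mice (14–16 g) fed an iodine-poor diet for 14 days, then given 10 μg L-thyroxine sc and 6–8 μCi 125I ip, with L-thyroxine (1 mg/l) in drinking water for 3 days. On day 4, cyclic nucleotides were given into the tail vein as sodium salts in aqueous solution, pH 7.4. Orbital-sinus blood was sampled at 0 and 2 h and γ-counted. Result is cpm(2 h)/cpm(0 h) × 100; mean of about six animals per dose.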

[3] = test system: Mus musculus; test: Induction of radioiodine secretion from 14 days iodine-poor diet fed mouse thyroid assessed as blood [125I] level at 15 mg/kg, iv after 2 hrs pretreated with 10 ug L-thyroxine and [125-I] relative to control by McKenzie Bioassay; format: functional, Thyroid gland; method in brief: as §1
[4] = test system: Mus musculus; test: Induction of radioiodine secretion from 14 days iodine-poor diet fed mouse thyroid assessed as blood [125I] level at 30 mg/kg, iv after 2 hrs pretreated with 10 ug L-thyroxine and [125-I] relative to control by McKenzie Bioassay; format: functional, Thyroid gland; method in brief: as §1
[5] = Stability of the compound assessed as hydrolysis in presence of phosphodiesterase; format: ADME
[6] = test system: Mus musculus; test: Induction of serum thyroxine level in Swiss mouse measured per 100 ml at 1 mg, iv after 1 hr by radioimmunoassay (reference value: 4.20 +/- 0.25 to 6.06 +/- 0.36 ug); format: functional
[7] = Toxicity in iv dosed mouse; format: organism-based; conditions: in vivo
Method in brief: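 Female mice (14–16 g, post-weaning) kept 14 days on an iodine-poor diet. They were then given 10 μg L-thyroxine sc and 6–8 μCi 125I ip, followed by L-thyroxine 1 mg/l in drinking water for 3 days. On day 4, cyclic nucleotides were injected into the tail vein as sodium salts in aqueous solution, pH 7.4, at 6–60 mg/kg. Deaths were recorded per dose group of about six animals.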

[8] = test system: Mus musculus; test: Induction of radioiodine secretion from 14 days iodine-poor diet fed mouse thyroid assessed as blood [125I] level at 45 mg/kg, iv after 2 hrs pretreated with 10 ug L-thyroxine and [125-I] relative to control by McKenzie Bioassay; format: functional, Thyroid gland; method in brief: as §1
[9] = test system: Mus musculus; test: Induction of serum thyroxine level in Swiss mouse measured per 100 ml at 1 mg, iv after 2 hrs by radioimmunoassay (reference value: 4.20 +/- 0.25 to 6.06 +/- 0.36 ug); format: functional

Row | SMILES | Activity [1] | Activity [2] | Activity [3] | Activity [4] | Stability [5] | serum T4 [6] | LD50 [7] | Activity [8] | serum T4 [9]
1 | Nc1ncnc2c1nc(Br)n2[C@@H]1O[C@@H]2COP(=O)([O-])O[C@H]2[C@H]1O.[Na+] | 488% | 248% | 284% | 331% |  |  |  |  | 
2 | CCCC(=O)Nc1ncnc2c1ncn2[C@@H]1O[C@@H]2COP(=O)([O-])O[C@H]2[C@H]1OC(=O)CCC.[Na+] | 245% |  |  | 136% | Stable | 5.15 µg/dL | > 200 mg/kg |  | 
3 | CCCC(=O)Nc1ncnc2c1nc(SCc1ccccc1)n2[C@@H]1O[C@@H]2COP(=O)([O-])O[C@H]2[C@H]1OC(=O)CCC.[Na+] | 123% | 116% | 170% | 141% |  |  |  |  | 
4 | CCCC(=O)Nc1ncnc2c1nc(SC)n2[C@@H]1O[C@@H]2COP(=O)([O-])O[C@H]2[C@H]1OC(=O)CCC.[Na+] | 174% |  | 150% | 125% |  |  | > 200 mg/kg |  | 
5 | CCCC(=O)O[C@@H]1[C@@H]2OP(=O)([O-])OC[C@H]2O[C@H]1n1c(SC)nc2c(N)ncnc21.[Na+] |  |  |  | 156% |  |  | > 200 mg/kg | 110% | 
6 | CCCC(=O)Nc1ncnc2c1nc(N)n2[C@@H]1O[C@@H]2COP(=O)([O-])O[C@H]2[C@H]1OC(=O)CCC.[Na+] | 164% |  |  | 146% |  |  | > 200 mg/kg |  | 
7 | Nc1ncnc2c1nc(SCc1ccccc1)n2[C@@H]1O[C@@H]2COP(=O)([O-])O[C@H]2[C@H]1O.[Na+] |  | 135% | 183% | 195% |  |  |  |  | 
8 | CSc1nc2c(N)ncnc2n1[C@@H]1O[C@@H]2COP(=O)([O-])O[C@H]2[C@H]1O.[Na+] |  | 492% | 645% | 804% |  | 6.32 µg/dL |  |  | 6.47 µg/dL
9 | Nc1ncnc2c1nc(N)n2[C@@H]1O[C@@H]2COP(=O)([O-])O[C@H]2[C@H]1O.[Na+] |  | 226% | 663% | 607% |  | 6.84 µg/dL |  | 818% | 
10 | CCCC(=O)Nc1ncnc2c1nc(S)n2[C@@H]1O[C@@H]2COP(=O)([O-])O[C@H]2[C@H]1O.[Na+] | 630% |  | 139% | 342% |  |  | > 200 mg/kg |  | 
11 | [N-]=[N+]=Nc1nc2c(N)ncnc2n1[C@@H]1O[C@@H]2COP(=O)([O-])O[C@H]2[C@H]1O.[Na+] |  | 227% | 594% | 633% |  | 6.19 µg/dL |  |  | 
12 | CCCC(=O)Nc1ncnc2c1nc(O)n2[C@@H]1O[C@@H]2COP(=O)([O-])O[C@H]2[C@H]1OC(=O)CCC.[Na+] | 582% |  | 184% | 500% |  | 5.58 µg/dL | > 200 mg/kg |  | 
13 | CCCC(=O)Nc1ncnc2c1nc(SC)n2[C@@H]1O[C@@H]2COP(=O)([O-])O[C@H]2[C@H]1O.[Na+] | 533% |  | 121% | 204% |  |  | > 200 mg/kg |  | 
14 | CCCC(=O)Nc1ncnc2c1nc(S)n2[C@@H]1O[C@@H]2COP(=O)([O-])O[C@H]2[C@H]1OC(=O)CCC.[Na+] | 238% |  | 154% | 177% |  | 4.3 µg/dL | > 200 mg/kg |  | 
15 | CCCC(=O)Nc1ncnc2c1nc(SCc1ccccc1)n2[C@@H]1O[C@@H]2COP(=O)([O-])O[C@H]2[C@H]1O.[Na+] | 197% |  | 146% | 122% |  |  | > 200 mg/kg |  | 
16 | CCCC(=O)O[C@@H]1[C@@H]2OP(=O)([O-])OC[C@H]2O[C@H]1n1c(S)nc2c(N)ncnc21.[Na+] | 190% |  | 155% | 153% |  |  | > 200 mg/kg |  | 
17 | Nc1ncnc2c1nc(S)n2[C@@H]1O[C@@H]2COP(=O)([O-])O[C@H]2[C@H]1O.[Na+] |  | 136% |  |  |  |  |  |  | 
18 | Nc1ncnc2c1nc(O)n2[C@@H]1O[C@@H]2COP(=O)([O-])O[C@H]2[C@H]1O.[Na+] |  |  | 114% |  |  |  |  |  | 
19 | CSc1nc2c(N)ncnc2n1[C@@H]1O[C@H](COP(=O)(O)O)[C@@H](O)[C@H]1O |  |  |  | 112% |  | 4.44 µg/dL |  |  | 4.78 µg/dL
20 | [Cl-].[Na+] [SODIUM CHLORIDE] |  |  |  |  |  | 6 µg/dL |  |  | 5.83 µg/dL
